The source made the active and inactive calls. The rule behind the calls is not given here.
How the values were obtained:
Klebsiella pneumoniae [1] = assay: Potentiation of colistin-induced antimicrobial activity against Klebsiella pneumoniae isolate B9 after 16 hrs by broth microdilution assay; type: functional, organism-based
Summary of the method: (§1)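 Analogue at a fixed 60 μM unless otherwise noted, combined with colistin against the Gram-negative strain. Potentiation is read as the fold reduction in colistin MIC relative to colistin alone. A. baumannii 3941/4106 and K. pneumoniae C3/B9 are primary clinical isolates with genomically encoded colistin resistance.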

Klebsiella pneumoniae [2] = assay: Potentiation of colistin-induced antimicrobial activity against Klebsiella pneumoniae isolate B9 after 16 hrs in presence of 0.01% triton X-100 by broth microdilution assay; type: functional, organism-based
Acinetobacter baumannii [3] = assay: Potentiation of colistin-induced antimicrobial activity against Acinetobacter baumannii isolate 5075 assessed as fold reduction in colistin MIC after 16 hrs by broth microdilution assay; type: functional; summary of the method: as §1
Staphylococcus aureus [4] = assay: Potentiation of vancomycin-induced antibacterial activity against methicillin-resistant Staphylococcus aureus ATCC 43300 assessed as dispersion of preformed biofilm after 24 hrs by crystal violet staining based method; type: functional, organism-based; details: ATCC 43300, 24 h
Klebsiella pneumoniae [5] = assay: Antibacterial activity against Klebsiella pneumoniae isolate C3 after 16 hrs by broth microdilution assay; details: for MIC: […]
Escherichia coli [6] = assay: Antibacterial activity against Escherichia coli ATCC 25922 expressing mcr1 gene after 16 hrs by broth microdilution assay; type: organism-based; details: in vitro
Acinetobacter baumannii [7] = assay: Potentiation of colistin-induced antimicrobial activity against Acinetobacter baumannii ATCC 17978 expressing mcr1 gene assessed as fold reduction in colistin MIC after 16 hrs by broth microdilution assay; type: functional; summary of the method: as §1
Klebsiella pneumoniae [8] = assay: Antibacterial activity against Klebsiella pneumoniae isolate B9 after 16 hrs by broth microdilution assay; details: in vivo
Klebsiella pneumoniae [9] = assay: Potentiation of colistin-induced antimicrobial activity against Klebsiella pneumoniae isolate B9 assessed as fold reduction in colistin MIC after 16 hrs by broth microdilution assay; type: functional; summary of the method: as §1
Staphylococcus aureus [10] = assay: Antibiofilm activity against methicillin-resistant Staphylococcus aureus ATCC 43300 assessed induction of dispersion of preformed biofilm after 24 hrs by crystal violet staining based method; type: functional, organism-based; details: ATCC 43300, 24 h
Acinetobacter baumannii [11] = assay: Potentiation of colistin-induced antimicrobial activity against Acinetobacter baumannii isolate 4106 assessed as fold reduction in colistin MIC after 16 hrs by broth microdilution assay; type: functional; summary of the method: as §1
Staphylococcus aureus [12] = assay: Antibacterial activity against methicillin-resistant Staphylococcus aureus ATCC 43300 after 16 hrs by broth microdilution assay; type: functional; details: for MIC: ATCC 43300, 16 h
Escherichia coli [13] = assay: Antibacterial activity against Escherichia coli ATCC 25922 after 16 hrs by broth microdilution assay; type: organism-based
Acinetobacter baumannii [14] = assay: Potentiation of colistin-induced antimicrobial activity against Acinetobacter baumannii ATCC 19606 assessed as fold reduction in colistin MIC after 16 hrs by broth microdilution assay; type: functional, ATCC 19606 = CIP 70.34 = JCM 6841; summary of the method: as §1
Staphylococcus aureus [15] = assay: Inhibition of biofilm formation in methicillin-resistant Staphylococcus aureus ATCC 43300 after 24 hrs by crystal violet staining based method; type: functional, organism-based; details: ATCC 43300, 24 h
Summary of the method: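 Read-out is the IC50, taken as the compound concentration that inhibits 50% of MRSA 43300 biofilm formation.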

Acinetobacter baumannii [16] = assay: Antibacterial activity against Acinetobacter baumannii ATCC 17978 expressing mcr1 gene after 16 hrs by broth microdilution assay; type: organism-based; details: in vitro
Escherichia coli [17] = assay: Potentiation of colistin-induced antimicrobial activity against Escherichia coli ATCC 25922 assessed as fold reduction in colistin MIC after 16 hrs by broth microdilution assay; type: functional; summary of the method: as §1
Klebsiella pneumoniae [18] = assay: Antibacterial activity against Klebsiella pneumoniae ATCC 2146 expressing NDM1 gene after 16 hrs by broth microdilution assay; type: organism-based; details: for MIC: […]; for Activity: in vitro
Acinetobacter baumannii [19] = assay: Antibacterial activity against Acinetobacter baumannii isolate 4106 after 16 hrs by broth microdilution assay; type: organism-based
Acinetobacter baumannii [20] = assay: Antibacterial activity against Acinetobacter baumannii ATCC 17978 after 16 hrs by broth microdilution assay; type: organism-based
Acinetobacter baumannii [21] = assay: Antibacterial activity against Acinetobacter baumannii isolate 5075 after 16 hrs by broth microdilution assay; type: organism-based
Acinetobacter baumannii [22] = assay: Antibacterial activity against Acinetobacter baumannii isolate 3941 after 16 hrs by broth microdilution assay; type: organism-based
Acinetobacter baumannii [23] = assay: Potentiation of colistin-induced antimicrobial activity against Acinetobacter baumannii isolate 4106 after 16 hrs in presence of 0.01% triton X-100 by broth microdilution assay; type: functional, organism-based
Klebsiella pneumoniae [24] = assay: Potentiation of colistin-induced antimicrobial activity against Klebsiella pneumoniae isolate C3 assessed as fold reduction in colistin MIC after 16 hrs by broth microdilution assay; type: functional; summary of the method: as §1
Acinetobacter baumannii [25] = assay: Antibacterial activity against Acinetobacter baumannii ATCC 19606 after 16 hrs by broth microdilution assay; type: organism-based, ATCC 19606 = CIP 70.34 = JCM 6841; details: for MIC: […]
Acinetobacter baumannii [26] = assay: Potentiation of colistin-induced antimicrobial activity against Acinetobacter baumannii ATCC 17978 assessed as fold reduction in colistin MIC after 16 hrs by broth microdilution assay; type: functional; summary of the method: as §1
Escherichia coli [27] = assay: Potentiation of colistin-induced antimicrobial activity against Escherichia coli ATCC 25922 expressing mcr1 gene assessed as fold reduction in colistin MIC after 16 hrs by broth microdilution assay; type: functional; summary of the method: as §1
Klebsiella pneumoniae [28] = assay: Potentiation of colistin-induced antimicrobial activity against Klebsiella pneumoniae ATCC 2146 expressing NDM1 gene assessed as fold reduction in colistin MIC after 16 hrs by broth microdilution assay; type: functional; summary of the method: as §1
Acinetobacter baumannii [29] = assay: Potentiation of colistin-induced antimicrobial activity against Acinetobacter baumannii isolate 3941 after 16 hrs by broth microdilution assay; type: functional, organism-based; summary of the method: as §1
Staphylococcus aureus [30] = assay: Antibiofilm activity against methicillin-resistant Staphylococcus aureus ATCC 43300 assessed as dispersion of preformed biofilm after 24 hrs by crystal violet staining based method
Staphylococcus aureus [31] = assay: Antibiofilm activity against methicillin-resistant Staphylococcus aureus ATCC 43300 at < 60 uM after 16 hrs by broth microdilution assay; type: functional, organism-based
Staphylococcus aureus [32] = assay: Effect on planktonic growth of methicillin-resistant Staphylococcus aureus ATCC 43300 at 60 uM after 16 hrs by broth microdilution assay; type: organism-based

Structure (SMILES) | EC50 (Staphylococcus aureus [4]) | MIC (Klebsiella pneumoniae [5]) | MIC (Escherichia coli [6]) | MIC (Klebsiella pneumoniae [8]) | EC50 (Staphylococcus aureus [10]) | MIC (Staphylococcus aureus [12]) | MIC (Escherichia coli [13]) | fold change (FC) (Acinetobacter baumannii [14]) | IC50 (Staphylococcus aureus [15]) | MIC (Acinetobacter baumannii [16]) | fold change (FC) (Escherichia coli [17]) | MIC (Klebsiella pneumoniae [18]) | MIC (Acinetobacter baumannii [19]) | MIC (Acinetobacter baumannii [20]) | MIC (Acinetobacter baumannii [21]) | MIC (Acinetobacter baumannii [22]) | MIC (Acinetobacter baumannii [25]) | fold change (FC) (Acinetobacter baumannii [26]) | further results
CCNc1nccc(-c2c[nH]c3ccc(Br)cc23)n1.Cl | 66.5 µM | > 200 µM | > 200 µM | > 200 µM | 75.8 µM | 50 µM | > 200 µM | 16 | 24.6 µM | > 200 µM | 8 | > 200 µM | > 200 µM | > 200 µM | > 200 µM | > 200 µM | > 200 µM | 16 | Activity (Klebsiella pneumoniae [1]): Active; Activity (Klebsiella pneumoniae [2]): inactive; fold change (FC) (Acinetobacter baumannii [3]): 16; fold change (FC) (Acinetobacter baumannii [7]): 128; fold change (FC) (Klebsiella pneumoniae [9]): 512; fold change (FC) (Acinetobacter baumannii [11]): 512; Activity (Acinetobacter baumannii [23]): inactive; fold change (FC) (Klebsiella pneumoniae [24]): 512; fold change (FC) (Escherichia coli [27]): 16; fold change (FC) (Klebsiella pneumoniae [28]): 16; Activity (Acinetobacter baumannii [29]): Active
CN(C)c1nccc(-c2c[nH]c3ccc(Br)cc23)n1.Cl | – | > 200 µM | > 200 µM | > 200 µM | > 160 µM | 100 µM | > 200 µM | – | 23.4 µM | > 200 µM | – | > 200 µM | > 200 µM | > 200 µM | > 200 µM | > 200 µM | > 200 µM | – | EC50 (Staphylococcus aureus [30]): Not Active
CC(C)Cn1cc(-c2ccnc(N)n2)c2cc(Br)ccc21.Cl | – | > 200 µM | > 200 µM | > 200 µM | – | – | > 200 µM | 16 | > 100 µM | > 200 µM | 16 | > 200 µM | > 200 µM | > 200 µM | > 200 µM | > 200 µM | > 200 µM | 16 | –
Nc1nccc(-c2c[nH]c3ccccc23)n1 | – | – | – | – | – | – | – | – | > 100 µM | – | – | – | – | – | – | – | – | – | Activity (Klebsiella pneumoniae [2]): inactive; Activity (Staphylococcus aureus [12]): inactive; Activity (Acinetobacter baumannii [23]): inactive
Cl.Nc1nc(-c2c[nH]c3ccc(Br)cc23)c[nH]1 | > 100 µM | – | – | – | 102 µM | 25 µM | – | – | – | – | – | – | – | – | – | – | – | – | Activity (Klebsiella pneumoniae [5]): Toxic; Activity (Klebsiella pneumoniae [8]): Toxic; Activity (Klebsiella pneumoniae [18]): Toxic; Activity (Acinetobacter baumannii [19]): Toxic; Activity (Acinetobacter baumannii [20]): Toxic; Activity (Acinetobacter baumannii [21]): Toxic; Activity (Acinetobacter baumannii [22]): Toxic; Activity (Staphylococcus aureus [31]): inactive; Activity (Acinetobacter baumannii [25]): Toxic; Activity (Staphylococcus aureus [32]): Toxic
Cl.Nc1nc(-c2c[nH]c3cc(Br)ccc23)c[nH]1 | > 100 µM | – | – | – | 101 µM | 25 µM | – | – | – | – | – | – | – | – | – | – | – | – | Activity (Klebsiella pneumoniae [5]): Toxic; Activity (Klebsiella pneumoniae [8]): Toxic; Activity (Klebsiella pneumoniae [18]): Toxic; Activity (Acinetobacter baumannii [19]): Toxic; Activity (Acinetobacter baumannii [20]): Toxic; Activity (Acinetobacter baumannii [21]): Toxic; Activity (Acinetobacter baumannii [22]): Toxic; Activity (Staphylococcus aureus [31]): inactive; Activity (Acinetobacter baumannii [25]): Toxic; Activity (Staphylococcus aureus [32]): Toxic
CCCn1cc(-c2ccnc(N)n2)c2ccc(Br)cc21.Cl | – | – | – | – | > 160 µM | 200 µM | – | 16 | 34.3 µM | – | – | – | – | – | – | – | – | – | Activity (Klebsiella pneumoniae [5]): Toxic; Activity (Klebsiella pneumoniae [8]): Toxic; Activity (Klebsiella pneumoniae [18]): Toxic; Activity (Acinetobacter baumannii [19]): Toxic; Activity (Acinetobacter baumannii [20]): Toxic; Activity (Acinetobacter baumannii [21]): Toxic; Activity (Acinetobacter baumannii [22]): Toxic; EC50 (Staphylococcus aureus [30]): Not Active; Activity (Acinetobacter baumannii [25]): Toxic
CNc1nccc(-c2c[nH]c3ccc(Br)cc23)n1.Cl | 71.4 µM | > 200 µM | > 200 µM | > 200 µM | 73.1 µM | 100 µM | > 200 µM | 16 | 28.9 µM | > 200 µM | – | > 200 µM | > 200 µM | > 200 µM | > 200 µM | > 200 µM | > 200 µM | – | Activity (Klebsiella pneumoniae [1]): Active; fold change (FC) (Klebsiella pneumoniae [24]): 512
CCCn1cc(-c2ccnc(N)n2)c2cc(Br)ccc21.Cl | – | > 200 µM | > 200 µM | > 200 µM | – | 100 µM | > 200 µM | – | 69.3 µM | > 200 µM | 16 | > 200 µM | > 200 µM | > 200 µM | > 200 µM | > 200 µM | > 200 µM | 16 | Activity (Klebsiella pneumoniae [1]): Active; fold change (FC) (Acinetobacter baumannii [3]): 128; fold change (FC) (Acinetobacter baumannii [7]): 4; fold change (FC) (Klebsiella pneumoniae [9]): 512; fold change (FC) (Acinetobacter baumannii [11]): 64; fold change (FC) (Escherichia coli [27]): 4; fold change (FC) (Klebsiella pneumoniae [28]): 16
CCCCn1cc(-c2ccnc(N)n2)c2cc(Br)ccc21.Cl | – | > 200 µM | > 200 µM | > 200 µM | > 160 µM | 50 µM | > 200 µM | 16 | 38.1 µM | > 200 µM | 16 | > 200 µM | > 200 µM | > 200 µM | > 200 µM | > 200 µM | > 200 µM | 16 | EC50 (Staphylococcus aureus [30]): Not Active
Cc1ccc2[nH]cc(-c3ccnc(N)n3)c2c1.Cl | – | > 200 µM | > 200 µM | > 200 µM | – | – | > 200 µM | – | > 100 µM | > 200 µM | – | > 200 µM | > 200 µM | > 200 µM | > 200 µM | > 200 µM | > 200 µM | – | Activity (Klebsiella pneumoniae [2]): inactive; Activity (Staphylococcus aureus [12]): inactive; Activity (Acinetobacter baumannii [23]): inactive
Cl.Nc1nccc(-c2c[nH]c3cc(Br)ccc23)n1 | – | – | – | – | – | > 200 µM | – | – | 87.4 µM | – | 0 | – | – | – | – | – | – | 2 | fold change (FC) (Acinetobacter baumannii [3]): 4; fold change (FC) (Acinetobacter baumannii [7]): 32; fold change (FC) (Klebsiella pneumoniae [9]): 64; fold change (FC) (Acinetobacter baumannii [11]): 64; fold change (FC) (Escherichia coli [27]): 2; fold change (FC) (Klebsiella pneumoniae [28]): 2

From ChEMBL document CHEMBL4196121, “Meridianin D Analogues Display Antibiofilm Activity against MRSA and Increase Colistin Efficacy in Gram-Negative Bacteria” (ACS Med Chem Lett, 2018)
